The values that follow come from ChEMBL document CHEMBL3994569, “Synthesis, anti-varicella-zoster virus and anti-cytomegalovirus activity of quinazoline-2,4-diones containing isoxazolidine and phosphonate substructures” (Eur J Med Chem, 2017).

The subject of data set [1] is Cytomegalovirus. As to the kind of experiment: Antiviral activity against Cytomegalovirus AD169 infected in HEL cells assessed as reduction in virus plaque formation. Type of data set: functional, cell-based. Put shortly: (§1)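 Confluent HEL fibroblast cultures infected with 100 PFU of HCMV and kept with varying compound concentrations. Plaques scored once plaque formation was complete in untreated infected controls.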

Data set [2] deals with Cytomegalovirus. In words: Antiviral activity against Cytomegalovirus Davis infected in HEL cells assessed as reduction in virus plaque formation. Type of data set: functional, cell-based. Put shortly: as §1
Data set [3] concerns HEL. In words: (§2) Cytotoxicity against HEL cells infected with Cytomegalovirus assessed as alteration in cell morphology by microscopic method. Type of data set: cell-based. As to conditions: human, hel. Put shortly:
(§3)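 In the HEL cultures used for the antiviral assays, cell morphology was examined microscopically across varying compound concentrations. MCC is the minimum concentration causing a microscopically detectable alteration of cell morphology.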

For a further data set, the system named is CCRF-CEM. In words: Anti-proliferative activity against human CEM cells measured after 72 hrs by coulter counter method. Type of data set: ADME, cell-based. Put shortly:
(§4)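 Cells at 300,000–500,000 cells/mL, combined 1:1 by volume with compound dilutions, incubated at 37 °C: L1210 for two days, CEM for three days, HeLa for four days. Cells counted by Coulter counter.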

The subject of another data set is HMEC-1. As to the kind of experiment: Anti-proliferative activity against HMEC1 cells by coulter counter method. Type of data set: ADME, cell-based, Homo sapiens. Put shortly:
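HMEC-1 cells at 300,000–500,000 cells/mL, mixed 1:1 by volume with serial dilutions of test compound, incubated at 37 °C. Cell number counted by Coulter counter.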

A further data set has as its system HeLa. As to the kind of experiment: Anti-proliferative activity against human HeLa cells measured after 4 days by coulter counter method. It is filed as ADME, cell-based. Put shortly:
as §4

The test system of data set [4] is HEL. In words: Cytotoxicity against HEL cells infected with Cytomegalovirus assessed as growth inhibition. It is filed as cell-based. The note with it: human.
The subject of the next data set is L1210. As to the kind of experiment: Anti-proliferative activity against mouse L1210 cells measured after 48 hrs by coulter counter method. It is filed as ADME, cell-based. Put shortly: as §4
Data set [5] concerns Human alphaherpesvirus 3. As to the kind of experiment: Antiviral activity against thymidine kinase deficient Varicella-Zoster virus 07-1 infected in HEL cells assessed as reduction in virus plaque formation. It is filed as functional, cell-based. The gist of the method:
(§5)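 Confluent HEL fibroblast cultures were infected with VZV at an input of 100 PFU and incubated with varying compound concentrations. Plaques were counted once plaque formation was complete in untreated infected controls.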

Data set [6] is described as follows: as §2. It is filed as cell-based. The note with it: human, HEL cells infected with Cytomegalovirus. Put shortly: as §3
A short description of data set [7]: Cytotoxicity against HEL cells infected with Varicella-Zoster virus assessed as alteration in cell morphology by microscopic method. It is filed as cell-based. The note with it: human, HEL cells infected with Varicella-Zoster virus. Put shortly:
as §3

In data set [8] the test system is HEL. In words: Cytotoxicity against HEL cells infected with Varicella-Zoster virus assessed as growth inhibition. Type of data set: cell-based. The note with it: human, hel.
The test system of data set [9] is Human alphaherpesvirus 3. As to the kind of experiment: Antiviral activity against thymidine kinase expressing Varicella-Zoster virus OKA infected in HEL cells assessed as reduction in virus plaque formation. Type of data set: functional, cell-based, strain Oka vaccine. The note with it: Human alphaherpesvirus 3, strain Oka vaccine, HEL. The gist of the method: as §5

For a further data set, the system named is Human alphaherpesvirus 2. As to the kind of experiment: Antiviral activity against Herpes simplex virus 2 G infected in HEL cells assessed as reduction in virus-induced cytopathogenicity. Type of data set: functional, cell-based. The note with it: Human alphaherpesvirus 2, strain G. (Damage to the host cells serves as the signal in cytopathic effect assays.)

Data set [10] has as its system Human alphaherpesvirus 1. As to the kind of experiment: Antiviral activity against Herpes simplex virus 1 KOS infected in HEL cells assessed as reduction in virus-induced cytopathogenicity. As to conditions: Human alphaherpesvirus 1, KOS. It is filed as functional, cell-based. The gist of the method:
(§6)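 Confluent HEL fibroblast monolayers were infected with 100 CCID50 of virus and incubated with varying concentrations of compound. Cytopathicity was scored once it was complete in untreated infected controls.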

Another data set deals with Human adenovirus 2. In words: Antiviral activity against Human adenovirus 2 infected in HEL cells assessed as reduction in virus-induced cytopathogenicity. It is filed as functional, cell-based. As to conditions: Human mastadenovirus C. Put shortly:
as §6

Data set [11] relates to Human alphaherpesvirus 1. In words: Antiviral activity against thymidine kinase-deficient acyclovir-resistant Herpes simplex virus 1 KOS infected in HEL cells assessed as reduction in virus-induced cytopathogenicity. Type of data set: functional, cell-based. The note with it: Human alphaherpesvirus 1, KOS. The gist of the method: as §6
Data set [12] can be described thus: Cytotoxicity against virus infected HEL cells assessed as alteration in cell morphology by microscopic method. The note with it: human. It is filed as cell-based. Put shortly: as §3
The mark [13] stands for this setting: Human betaherpesvirus 5, AD169, HEL.
Where [14] appears, read: Human betaherpesvirus 5, Davis, HEL.
Where [15] appears, read: Human alphaherpesvirus 3, 07-1, HEL.

Where only a bound is given, the exact number is not on record here.

As to `CCOP(=O)(OCC)C1CC(Cn2c(=O)n(Cc3cccc(F)c3)c(=O)c3ccccc32)ON1Cc1ccccc1` (mixture of isomers; trans), the concentration for a half-maximal effect (EC50) (in general, the concentration at which the effect is half-maximal) with Cytomegalovirus [1] was 9.9 µM; in the data set on Cytomegalovirus [2] it was 8.94 µM; in the data set on Human alphaherpesvirus 3 [5] it was 20 µM. For the same compound, in the data set with HEL [3], the MCC is 100 µM. Moreover, the IC50 (usually the concentration at which inhibition is half-maximal) in the data set on CCRF-CEM (ccrf-cem) is 17 µM; in the data set with HMEC-1 (hmec-1) it was 28 µM; in the data set on HeLa (hela) it was 63 µM; in the data set with L1210 (l1210), 17 µM. In addition, the half-maximal cytotoxic concentration (CC50) – broadly, the concentration giving 50% cytotoxicity – in the data set with HEL [4] worked out at 20.8 µM.
As to `CCOP(=O)(OCC)[C@@H]1C[C@@H](Cn2c(=O)n(C(=O)c3cccc(F)c3)c(=O)c3ccccc32)ON1Cc1ccccc1` (relative stereo), the EC50 in the data set on Cytomegalovirus [1] (setting [13]) was greater than 20 µM; in the data set with Cytomegalovirus [2] (setting [14]), greater than 20 µM; with Human alphaherpesvirus 3 [9], 8.7 µM; in the data set with Human alphaherpesvirus 3 [5] (setting [15]) it was 8.5 µM. Further, the results for the MCC in data set [6] and in [7] were 20 µM and 100 µM, respectively. Moreover, the IC50 was 224 µM with CCRF-CEM (Homo sapiens, CCRF-CEM, 72 h); greater than 250 µM with HMEC-1 (Homo sapiens, HMEC-1); greater than 250 µM in the data set with HeLa (Homo sapiens, HeLa, 96 h); 170 µM in the data set on L1210 (Mus musculus, L1210, 48 h). For the same compound, in the data set on HEL [8], the CC50 was found to be 9.8 µM.
On to `CCOP(=O)(OCC)[C@@H]1C[C@@H](Cn2c(=O)n(C(=O)c3ccc(F)cc3)c(=O)c3ccccc32)ON1C` (relative stereo), for which the EC50 with Cytomegalovirus [1] (setting [13]) was greater than 20 µM; in the data set on Human alphaherpesvirus 2, 12 µM; with Cytomegalovirus [2] (setting [14]) it was greater than 20 µM; in the data set with Human alphaherpesvirus 1 [10] it was 39 µM; in the data set on Human adenovirus 2 it was 17.5 µM; with Human alphaherpesvirus 3 [9], 6.9 µM. Moreover, the 50% effective concentration (EC50) in the data set with Human alphaherpesvirus 1 [11] came to 9 µM; in the data set on Human alphaherpesvirus 3 [5] (setting [15]), 10.7 µM. Further, the MCC in data set [6] is 100 µM; in data set [7] it was no less than 100 µM; in data set [12] it was no less than 100 µM. The CC50 in the data set with HEL [8] was found to be 14.7 µM. In addition, the half-inhibitory concentration (IC50) with L1210 (Mus musculus, L1210, 48 h) is greater than 250 µM.
As to `CCOP(=O)(OCC)[C@@H]1C[C@@H](Cn2c(=O)n(C(=O)c3ccccc3)c(=O)c3ccccc32)ON1Cc1ccccc1` (relative stereo), the half-maximal effective concentration (EC50) was greater than 20 µM in the data set on Cytomegalovirus [1] (setting [13]), greater than 20 µM with Cytomegalovirus [2] (setting [14]), 8.5 µM with Human alphaherpesvirus 3 [9] and greater than 20 µM in the data set with Human alphaherpesvirus 3 [5] (setting [15]). For the same compound, the MCC in data set [6] and in data set [7] was 100 µM throughout. Moreover, the 50% inhibitory concentration (IC50) with CCRF-CEM (Homo sapiens, CCRF-CEM, 72 h) is no less than 250 µM; with HeLa (Homo sapiens, HeLa, 96 h), greater than 250 µM; in the data set with L1210 (Mus musculus, L1210, 48 h), 154 µM. In addition, in the data set with HEL [8], the CC50 worked out at 28.9 µM.
For the compound `Nc1nc2c(ncn2COCCO)c(=O)[nH]1` [ACYCLOVIR], the MCC in data set [7] was greater than 440 µM; in [12], greater than 250 µM.
For `Cc1cn([C@H]2C[C@H](F)[C@@H](CO)O2)c(=O)[nH]c1=O` [ALOVUDINE], the EC50 with Human adenovirus 2 was 10 µM. In addition, in [12], the MCC was greater than 250 µM.
As for `O=c1[nH]c(=O)n([C@H]2C[C@H](O)[C@@H](CO)O2)cc1/C=C/Br` [BRIVUDINE], the EC50 in the data set with Human alphaherpesvirus 2 was 146 µM; with Human alphaherpesvirus 3 [9], 0.005 µM; in the data set with Human alphaherpesvirus 3 [5] (setting [15]), 22.7 µM. For the same compound, the results for the MCC in data set [7] and in data set [12] were greater than 300 µM and greater than 250 µM, respectively. For the same compound, the 50% cytotoxic concentration (CC50) with HEL [8] came to 300 µM.
With `Nc1nc(O)c2ncn(COC(CO)CO)c2n1` [GANCICLOVIR], the EC50 in the data set with Cytomegalovirus [1] (setting [13]) stood at 14.9 µM; with Human alphaherpesvirus 2, 0.055 µM; in the data set with Cytomegalovirus [2] (setting [14]) it was 6.5 µM. In addition, the MCC in [6] was greater than 350 µM; in [12], greater than 100 µM. The CC50 in the data set with HEL [4] was greater than 350 µM.
Consider `NC(=O)c1ncn([C@@H]2O[C@H](CO)[C@@H](O)[C@H]2O)n1` [RIBAVIRIN], for which the MCC in data set [12] was no less than 250 µM.
As to `Nc1ccn([C@H]2CC[C@@H](CO)O2)c(=O)n1` [ZALCITABINE], in the data set with Human adenovirus 2, the 50% effective concentration (EC50) is 7.2 µM. The MCC in data set [12] was greater than 250 µM.
